A short description of data set [1]: folding enthalpy; higher = less favourable; fluorescence melt of hairpins on a sequencing array, two-state fit. The conditions noted are these: sodium 0.088 M. In short, it runs like this: (§1)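 In 50 mM Na-HEPES pH 8.0 containing 25 mM NaCl, hairpins from the library on a sequenced MiSeq flow cell were imaged for Cy3 fluorescence at 2.5 °C steps up to 60 °C, with Cy3 and quencher oligos annealed. After normalisation to pre-quench Cy3 and to control constructs, two-state fits with bootstrapping gave melting temperature and folding enthalpy. Four replicates were combined by inverse-variance weighting, and fitted temperatures were shifted up by 9.35 °C to match UV melts.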

A short description of data set [2]: melting temperature; fluorescence melt of hairpins on a sequencing array, two-state fit, raised by 9.35 °C to match UV melts. The following applies: sodium 0.088 M. The method, boiled down:
as §1

In the case of GCATCATCGAAAGATTGC (((..(((....)))))), the folding enthalpy in data set [1] is -19.8 kcal/mol. Moreover, the Tm in data set [2] stood at 30.8 °C.

Regarding GCATCCGAAAGGAAATGC ((((((....)))..))), the folding enthalpy in data set [1] was -25.3 kcal/mol. The Tm in data set [2] was 46.1 °C.

GCATCCGAAAGGAGCTGC ((((((....)))..))): in data set [1], the folding enthalpy was -19.2 kcal/mol. Moreover, in data set [2], the Tm stood at 50.6 °C.

With GCATCCGAAAGGAGTTGC ((((((....)))..))), in data set [1], the folding enthalpy was -15.4 kcal/mol. In data set [2], the Tm was found to be 37.9 °C.

With GCATCCGAAAGGATCTGC ((((((....)))..))), the folding enthalpy in data set [1] is -17.1 kcal/mol. Besides, the Tm in data set [2] came to 46.5 °C.

As to GCATCCGGAAACGGATAC (.(((((....))))).), the folding enthalpy in data set [1] was -16.9 kcal/mol. Besides, the Tm in data set [2] is 39.7 °C.

Consider GCATCGCGAAAGCATTGC (((..((....))..))), for which the folding enthalpy in data set [1] was -13.1 kcal/mol. In data set [2], the Tm turned out to be 37.7 °C.

In the case of GCATCGCGAAAGCCAAGC ((.(.((....)).).)), the folding enthalpy in data set [1] was -9.2 kcal/mol. Besides, in data set [2], the Tm turned out to be 27.5 °C.

On to GCATCGCGAAAGCCGTGC (((..((....))..))), for which the folding enthalpy in data set [1] was -19.3 kcal/mol. For the same sequence, in data set [2], the Tm turned out to be 45.1 °C.

For GCATCGCGAAAGCGTGGC ((..(((....)))..)), the folding enthalpy in data set [1] is -15.8 kcal/mol. In addition, the Tm in data set [2] is 54.7 °C.

GCATCGCGAAAGCTACGC ((.(.((....)).).)): in data set [1], the folding enthalpy was -8.55 kcal/mol. The Tm in data set [2] was 32.8 °C.

Consider GCATCGGGAAACCAACGC ((.(.((....)).).)), for which, in data set [1], the folding enthalpy was -17.7 kcal/mol. In addition, the Tm in data set [2] amounted to 28.3 °C.

For GCATCGGGAAACCGACGC ((.((((....)))).)), the folding enthalpy in data set [1] is -42.1 kcal/mol. Further, the Tm in data set [2] worked out at 50.4 °C.

Consider GCATCGGGAAACTGATGC (((((.(....).))))), for which the folding enthalpy in data set [1] is -37.2 kcal/mol. For the same sequence, the Tm in data set [2] was found to be 55.7 °C.

For the sequence GCATCTGCGAAAGCATGC (((..(((....)))))), the folding enthalpy in data set [1] is -14.4 kcal/mol. In addition, the Tm in data set [2] came to 39.8 °C.

Turning to GCATCTGGAAACAGATGC (((((((....))))))), the folding enthalpy in data set [1] was -47.9 kcal/mol. The Tm in data set [2] turned out to be 67.3 °C.

GCATGAGCGAAAGCTTGC (((..(((....)))))): the folding enthalpy in data set [1] is -14.1 kcal/mol. Also, the Tm in data set [2] is 45.6 °C.

Consider GCATGATCGAAAGATTGC (((..(((....)))))), for which, in data set [1], the folding enthalpy was -19.9 kcal/mol. In data set [2], the Tm was 32.6 °C.

Consider GCATGCCCGAAAGGGTGC (((..(((....)))))), for which the folding enthalpy in data set [1] is -14.3 kcal/mol. Further, in data set [2], the Tm was found to be 44.4 °C.

Take GCATGCCGAAAGGCCTGC (((.(((....))).))): in data set [1], the folding enthalpy was -31.6 kcal/mol. In data set [2], the Tm is 55.9 °C.

For the sequence GCATGCGAAAGCAATTGC ((((((....)))..))), the folding enthalpy in data set [1] was -19.5 kcal/mol. Moreover, the Tm in data set [2] was 44.1 °C.

As to GCATGCGAAAGCACATGC ((((((....)))..))), in data set [1], the folding enthalpy was -19 kcal/mol. Moreover, in data set [2], the Tm worked out at 51 °C.

For GCATGCGAAAGCACGTGC ((((((....)))..))), the folding enthalpy in data set [1] was -19.2 kcal/mol. The Tm in data set [2] amounted to 39.8 °C.

Take GCATGCGAAAGCACTGC ((((((....))).))): in data set [1], the folding enthalpy was -22.3 kcal/mol. The Tm in data set [2] was 51.3 °C.

As for GCATGCGAAAGCACTTGC ((((((....)))..))), the folding enthalpy in data set [1] is -15.4 kcal/mol. The Tm in data set [2] was 37.7 °C.

As to GCATGCGAAAGCAGATGC ((((((....)))..))), in data set [1], the folding enthalpy is -24.6 kcal/mol. Moreover, in data set [2], the Tm was found to be 51.4 °C.

In the case of GCATGCGAAAGCAGGTGC ((((((....)))..))), the folding enthalpy in data set [1] is -23.2 kcal/mol. Further, the Tm in data set [2] was 51.1 °C.

For GCATGCGAAAGCAGTGC ((((((....))).))), the folding enthalpy in data set [1] was -27 kcal/mol. For the same sequence, the Tm in data set [2] is 54.6 °C.

In the case of GCATGCGGAAACGCATAC (.(((((....))))).), the folding enthalpy in data set [1] is -9.77 kcal/mol. Moreover, the Tm in data set [2] turned out to be 44 °C.

As for GCATGCTCGAAAGAGTGC (((..(((....)))))), the folding enthalpy in data set [1] is -15.8 kcal/mol. The Tm in data set [2] is 34.3 °C.

Turning to GCATGGACGAAAGTCTGC (((..(((....)))))), the folding enthalpy in data set [1] is -19.1 kcal/mol. Moreover, the Tm in data set [2] was found to be 43 °C.

As for GCATGGCGAAAGCCCTGC (((.(((....))).))), the folding enthalpy in data set [1] was -45.3 kcal/mol. Besides, the Tm in data set [2] was determined as 53 °C.

For GCATGGCGAAAGCGAAGC ((.(.((....)).).)), the folding enthalpy in data set [1] was -11.7 kcal/mol. The Tm in data set [2] turned out to be 35.4 °C.

With GCATGGCGAAAGCGTTGC (((..((....))..))), the folding enthalpy in data set [1] was -21.5 kcal/mol. Moreover, in data set [2], the Tm came to 48 °C.

Turning to GCATGGCGAAAGCTAAGC ((.(.((....)).).)), the folding enthalpy in data set [1] is -12.6 kcal/mol. In data set [2], the Tm stood at 38.4 °C.

For GCATGGCGAAAGCTACGC ((.(.((....)).).)), the folding enthalpy in data set [1] is -16.4 kcal/mol. Further, the Tm in data set [2] was found to be 35 °C.

Regarding GCATGGCGAAAGCTGTGC (((..((....))..))), in data set [1], the folding enthalpy was -31.6 kcal/mol. In addition, the Tm in data set [2] turned out to be 59.9 °C.

Consider GCATGGGGAAACCCACGC ((.((((....)))).)), for which the folding enthalpy in data set [1] was -23.8 kcal/mol. Besides, in data set [2], the Tm is 46.7 °C.

Turning to GCATGGGGAAACCCGTGC (((.(((....))).))), the folding enthalpy in data set [1] was -47.5 kcal/mol. Besides, in data set [2], the Tm was found to be 58.7 °C.

For the sequence GCATGTCGAAAGACCTGC (((.(((....))).))), in data set [1], the folding enthalpy was -37.4 kcal/mol. For the same sequence, the Tm in data set [2] was found to be 50.6 °C.

As to GCATGTGGAAACACATGC (((((((....))))))), in data set [1], the folding enthalpy was -37.1 kcal/mol. For the same sequence, the Tm in data set [2] was determined as 68.5 °C.

Regarding GCATGTGGAAACACGTGC (((.(((....))).))), the folding enthalpy in data set [1] is -45.4 kcal/mol. In addition, in data set [2], the Tm worked out at 55.6 °C.

Regarding GCATTAACGAAAGTTTGC (((..(((....)))))), the folding enthalpy in data set [1] is -16 kcal/mol. In addition, the Tm in data set [2] is 33.6 °C.

As to GCATTACCGAAAGGTTGC (((..(((....)))))), the folding enthalpy in data set [1] is -20.1 kcal/mol. The Tm in data set [2] came out at 40 °C.

As for GCATTAGGAAACTAGTGC (((.(((....))).))), the folding enthalpy in data set [1] is -28.6 kcal/mol. The Tm in data set [2] is 40.9 °C.

Consider GCATTCCCGAAAGGGTGC (((..(((....)))))), for which the folding enthalpy in data set [1] is -20.9 kcal/mol. Further, in data set [2], the Tm was 43.5 °C.

GCATTCGAAAGAAATGC ((((((....))).))): in data set [1], the folding enthalpy was -30.4 kcal/mol. Further, in data set [2], the Tm came out at 49 °C.

Consider GCATTCGAAAGAAGGTGC ((((((....)))..))), for which the folding enthalpy in data set [1] is -22.2 kcal/mol. Further, the Tm in data set [2] stood at 36.7 °C.

Regarding GCATTCGAAAGAAGTGC ((((((....))).))), in data set [1], the folding enthalpy was -23.2 kcal/mol. Moreover, the Tm in data set [2] is 40.2 °C.

In the case of GCATTCGCGAAAGCGTGC (((..(((....)))))), in data set [1], the folding enthalpy is -11.8 kcal/mol. Also, the Tm in data set [2] was determined as 41.8 °C.

In the case of GCATTGCGAAAGCAGTGC (((.(((....))).))), the folding enthalpy in data set [1] was -48.9 kcal/mol. Besides, in data set [2], the Tm stood at 59.8 °C.

Take GCATTGCGAAAGCTAAGC ((.(.((....)).).)): the folding enthalpy in data set [1] is -14.8 kcal/mol. Further, the Tm in data set [2] stood at 43.7 °C.

Turning to GCATTGCGAAAGCTACGC ((.(.((....)).).)), in data set [1], the folding enthalpy was -14 kcal/mol. The Tm in data set [2] stood at 39.1 °C.

For GCATTGCGAAAGCTGTGC (((..((....))..))), the folding enthalpy in data set [1] was -22.2 kcal/mol. Moreover, in data set [2], the Tm was 56 °C.

These data come from the array DNA melting data of Ke et al. (doi:10.1101/2024.01.08.574731).
